Assay outcomes as filed in PubChem BioAssay.
Hits are enriched below; roughly 2.1% of the tested compounds scored in any of these assays.
CRFR2-BP ag = agonists of CRF-BP/CRF-R2 complex, primary screen, cell-based, HEK293, calcium dye fluorescence, uHTS; CRF-binding protein / CRF receptor 2 complex (human); calcium dye fluorescence (FLIPR); percent of saturating CRF peptide response; activation, % at 13.2 µM; actives 0.46% (n = 350,000); AID 588473, 2011;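 active = activation of at least 50%, plus an integration ratio under a set limit after plate pattern correction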
UCH37 DUB inh = inhibitors of human UCH37 deubiquitinase, primary screen, biochemical, Ub-AMC cleavage, fluorescence; actives 0.33% (n = 330,000); inhibition, % (test concentration not listed); Ubiquitin carboxyl-terminal hydrolase isozyme L5 (Homo sapiens), Q9Y5K5; AID 588478, 2011; purified proteasome/UCH37;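 active = mean inhibition over replicate wells above about 20%, limit read from the data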
Target sequence (Q9Y5K5 whole entry, looked up): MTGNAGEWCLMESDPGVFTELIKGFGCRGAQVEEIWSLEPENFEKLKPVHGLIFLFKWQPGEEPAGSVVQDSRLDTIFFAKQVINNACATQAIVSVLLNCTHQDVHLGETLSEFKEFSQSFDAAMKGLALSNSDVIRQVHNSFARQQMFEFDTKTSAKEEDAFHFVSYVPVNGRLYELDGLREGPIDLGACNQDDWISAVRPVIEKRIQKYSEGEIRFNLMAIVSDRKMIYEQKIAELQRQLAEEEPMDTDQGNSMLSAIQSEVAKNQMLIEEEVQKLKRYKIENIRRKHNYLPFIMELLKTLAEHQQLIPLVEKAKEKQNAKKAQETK
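Material: human UCH37 enzyme supplied as purified proteasome complex. Measure: % inhibition of Ub-AMC cleavage fluorescence. Medium: pH 7.4 Tris-HCl (50 mM) with ovalbumin, ATP-MgCl2, DTT. Times: 30 min preincubation with enzyme, 25 min cleavage at room temperature. Detection: AMC fluorescence intensity at 355/460 nm.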
H9c2 protect = cardioprotection against H2O2-induced cell death, primary screen, uHTS, H9c2 cells, ATPLite luminescence; actives 0.63% (n = 360,000); protection from H2O2 cell death, % at 20 µM; AID 588492, 2011; H9c2 cardiomyocytes, H2O2 injury protection, 2 h;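 active = compounds giving at least 50% protection of heart cells from peroxide-induced death in the single-dose screen, raw or plate-pattern-corrected value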
iPSC survival up = enhancers of single-cell hiPSC survival, primary screen, ATPlite luminescence. survival enhancement, % at 20 µM. AID 602274, 2012. actives 0.044% (n = 360,000). 100% = ROCK inhibitor wells, 0% = DMSO; in the data active = survival enhancement above about 18%;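 also: cells exposed to compounds for 16 hours before the ATP read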
MIN6 prolif-1 = inducers of MIN6 beta-cell proliferation, primary screen, ATP luminescence, uHTS; MIN6 cells proliferation, ATPlite luminescence, 48 h; cells starved in 0.2% serum; 100% = growth in 10% serum; proliferation, % at 10 µM; actives 0.29% (n = 330,000);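 active = compounds whose signal lies at least 3.5 SD above the mean of all wells on their plate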
CRFR2-BP antag = antagonists of CRF-BP/CRF-R2 complex, primary screen, cell-based, HEK293, calcium dye fluorescence, uHTS; CRF-induced calcium fluorescence; inhibition, % at 11.8 µM; actives 0.59% (n = 350,000);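 active = inhibition of the ligand-induced calcium signal above about 50% at the single tested concentration, limit read from the data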
MIN6 prolif-2 = inducers of beta-cell proliferation in MIN6, confirmation, MIN6 cells, mouse; shares compounds with MIN6 prolif-1; ATPlite luminescence, 48 h; cells kept in 0.2% serum; scaled between 0.2% and 10% serum; proliferation increase, % at 50 µM; 920 tested, under 10 active; AID 463095, 2010;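 active = proliferation increase above 40% at any of the four tested concentrations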
Hits are given with their value; 0 = inactive; - = no result shown.

SMILES | CRFR2-BP ag | UCH37 DUB inh | H9c2 protect | iPSC survival up | MIN6 prolif-1 | CRFR2-BP antag | MIN6 prolif-2
CCOc1ccc(C=NOCC(=O)Nc2cc(S(=O)(=O)N3CCOCC3)ccc2OC)cc1 | - | 0 | - | - | - | - | -
S=c1[nH]nc(-c2cccnc2)n1N=Cc1ccco1 | - | 0 | - | - | - | - | -
N#Cc1ccc(C(=O)Nn2cnnc2)cc1 | 0 | 0 | 0 | 0 | 8.2 | 0 | 0
CCCCN1C2=C(C(=O)CC(C)(C)C2)C(c2ccccc2)C2=C1c1ccccc1C2=O (stereo not drawn) | 0 | 0 | 0 | 0 | 8.2 | 0 | 0
COc1ccc(-c2coc3cc(O)cc(O)c3c2=O)cc1OC | 0 | 0 | 0 | 0 | 0 | 0 | -
CCCCC12CN3CCN(CC(C3)C1=NNC(=O)Nc1ccccc1)C2 | - | 0 | - | - | - | - | -
COc1ccccc1C(=O)COC(=O)c1cc(S(=O)(=O)N2CCCCC2)ccc1N1CCOCC1 | 0 | 0 | 0 | 0 | 0 | 0 | -
COc1cc(/C(C)=N/NC(=O)c2nnn(-c3nonc3N)c2-c2cccs2)ccc1O | 0 | - | 0 | 0 | 4.6 | 0 | 0
COCCCNc1nc(N)c([N+](=O)[O-])c(Nc2ccccc2OC)n1 | 0 | - | 0 | 0 | 7.2 | 0 | 0
COC(=O)c1ccc(N2CCN(C)CC2)c(NC(=O)COc2ccc(C)cc2)c1 | 0 | 0 | 0 | 0 | 11 | 0 | 0
O=C(CSc1nc2ccccc2c(=O)n1-c1ccc(Cl)cc1)NN=C/C=C/c1ccccc1[N+](=O)[O-] | - | 0 | - | - | - | - | -
Cc1[nH]c2ccccc2c1C(=O)NS(=O)(=O)Nc1ccc(F)cc1 | 0 | 0 | 0 | 0 | 8.8 | 0 | 0
O=C(CN1C(=O)C2CCCCC2C1=O)Nc1nc(-c2ccc(F)cc2)cs1 (stereo not drawn) | 0 | 0 | 0 | 0 | 0 | 0 | -
Cc1[nH]n(-c2nc(-c3ccccc3)cc(=O)[nH]2)c(=O)c1CCO | 0 | 0 | 0 | 0 | 9.6 | 0 | 0
Cc1cc(-c2onc(C)c2C(=O)NN=Cc2ccccc2)no1 | - | 0 | - | - | - | - | -
CCOc1ccc(/C=N/n2c(SC)nnc2-c2ccccc2)cc1OCC | 0 | - | 0 | 0 | 8.2 | 0 | 0
Cc1c(OCC(=O)NCCCN2CCOCC2)ccc2c3c(c(=O)oc12)CCCC3 | 0 | 0 | 0 | 0 | 0 | 0 | -
COc1cccc(OCc2nc(-c3cccc([N+](=O)[O-])c3)no2)c1 | 0 | 0 | 0 | 0 | 0 | 0 | -
CC(=NN=C(C)c1cccs1)c1cccs1 | - | 0 | - | - | - | - | -
COC1=C/C(=C/c2c(N)n3nc(CC(=O)N4CCCC4)sc3nc2=O)C=CC1=O | 0 | 0 | 0 | 0 | 0 | 0 | -
CC(CCN1CCc2nc(-c3ccccc3)c(-c3ccccc3)cc2C1)=NO[C@@H](C)c1cc(-c2c(C)cc(C)cc2C)no1 | - | 0 | - | - | - | - | -
CC(=O)Nc1cccc(-c2cnc(N)c(C(=O)c3cccnc3)n2)c1 | 0 | 0 | 0 | 0 | 11 | 0 | 0
O=C(NCCc1csc(-c2ccccc2)n1)c1c(F)cccc1F | 0 | 0 | 0 | 0 | 0 | 0 | -
CCOc1ncccc1C(=O)Nc1ccc2c(C)cc(=O)oc2c1 | 0 | 0 | 0 | 0 | 8.1 | 0 | 0
COc1cc2c(cc1OC)CN(C(=O)c1sccc1C)CC2 | 0 | 0 | 0 | 0 | 5.1 | 0 | 0
SMILES | CRFR2-BP ag | UCH37 DUB inh | H9c2 protect | iPSC survival up | MIN6 prolif-1 | CRFR2-BP antag | MIN6 prolif-2
O=C(NCc1ccco1)C1CC(=O)N(c2ccc(O)cc2)C1 (stereo not drawn) | 0 | 0 | 0 | 0 | 4.7 | 0 | 0
FC(F)(F)c1ccccc1C=Nn1c(C2CCCCC2)n[nH]c1=S | - | 0 | - | - | - | - | -
COc1cc(C(=O)OCC(=O)NC2CCCCCC2)ccc1OCC(C)C | 0 | - | 0 | 0 | 11.4 | 0 | 0
O=C(CNC(=O)c1ccccc1O)NN=Cc1ccccn1 | - | 0 | - | - | - | - | -
CC(=NN1CCN(Cc2ccc(Cl)cc2)CC1)c1ccc(F)cc1 | - | 0 | - | - | - | - | -
O=C1/C(=C/C=C/c2ccccc2)Oc2c1ccc(O)c2CN1CCN(CCO)CC1 | 0 | 0 | 0 | 0 | 0 | 0 | -
